From PubChem
In the library only some 3.7% were active in any assay of this set; here they are far more common.
rCAG RNA binder = molecules binding r(CAG) RNA repeats. r(CAG) RNA repeat, TO-PRO-1 dye displacement fluorescence. inhibition, % at 3 µM. 1.3% of 370,000 active. AID 651821;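 active means inhibition above the plate cutoff, the mean of all test compounds on that plate plus 3 SD, cut at about 35% in these data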;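 further: 0% = DMSO alone and 100% = 100 µM mitoxantrone as full dye displacement; higher means more dye released from RNA so lower well fluorescence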
HCV core dimer = HCV core protein dimerization inhibition. inhibition, % at 5 µM. AID 1899. 0.33% of 300,000 active. TR-FRET GST/Flag-core106 dimerization, 1536-well;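 active means inhibition above the mean of all tested compounds plus 3 SD, set per screening campaign, cut at about 45% in these data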
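Assay system: Tagged HCV core106 pair (GST and Flag) | Buffer or medium: KF-containing HEPES buffer, pH 7.45, DTT, CHAPS, BSA | Also added: Eu donor and XL665 acceptor anti-tag antibodies | Dosing: One concentration, 5 µM, in 0.5% DMSO | Timing: 4 h at 22.5 °C | Technique: TR-FRET 671 and 617 nm emission | Repeats: Singlicate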
TAAR1 antag = antagonists of human TAAR1 | inhibition, % at 3 µM | CHO RD-HGA16 TAAR1, Fluo-8 calcium fluorescence, antagonist | 1.5% of 360,000 active | Q96RJ0;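 active means inhibition above a per-plate cutoff, the mean inhibition of test compounds on that plate plus 3 SD, cut at about 49% in these data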;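 further: 0% = DMSO plus EC80 beta-PEA response and 100% = DMSO alone without agonist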
Target sequence (Q96RJ0 whole entry, looked up): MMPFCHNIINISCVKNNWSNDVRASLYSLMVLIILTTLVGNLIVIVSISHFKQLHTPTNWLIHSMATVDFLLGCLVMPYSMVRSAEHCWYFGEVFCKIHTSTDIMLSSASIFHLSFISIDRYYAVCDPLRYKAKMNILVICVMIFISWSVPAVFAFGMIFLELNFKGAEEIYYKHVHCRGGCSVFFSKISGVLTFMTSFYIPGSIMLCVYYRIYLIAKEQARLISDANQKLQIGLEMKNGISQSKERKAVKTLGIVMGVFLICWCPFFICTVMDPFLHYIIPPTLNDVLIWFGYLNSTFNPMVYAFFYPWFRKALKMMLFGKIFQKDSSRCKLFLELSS
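Assay system: RD-HGA16 CHO cells with stable hTAAR1 and Gα16 / Reagent: EC80 β-phenethylamine stimulus / Doses: 3 µM, single point / Timing: dye loading 75 min at 37 °C, then 30 min room temperature / Measured by: Fluo-8 intracellular calcium dye fluorescence, real-time kinetic reads / Controls: vehicle wells and EC80 agonist wells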
TAAR1 agonist = human TAAR1 agonism; Q96RJ0; CHO RD-HGA16 TAAR1, Fluo-8 calcium fluorescence; vehicle wells 0%, saturating PEA agonist 100%; activation, % at 3 µM; 0.99% of 360,000 active; AID 624467;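 active means activation above the mean activation of all test compounds in the run plus 3 SD, cut at about 38% in these data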
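Assay system: CHO-derived RD-HGA16 cells with stable Gα16 and human TAAR1; timing: 17-24 h seeding, 75 min 37 °C dye, 30 min RT; read-out: % activation from peak over basal fluorescence ratio, DMSO-to-PEA scaled; measured by: kinetic Fluo-8 calcium fluorescence; benchmarks: low control DMSO, high control PEA (EC100); doses: 3 µM single concentration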
HCV NS3 hel inh = blocks Hepatitis C virus NS3 helicase unwinding; NS3 helicase DNA unwinding, Cy5 molecular beacon fluorescence; inhibition, % at 10.9 µM; 0.56% of 290,000 active; AID 1800;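 active means inhibition above the mean of all tested compounds plus 3 SD, set per campaign, cut at about 35% in these data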;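 further: 0% = DMSO wells and 100% = thioflavine S control wells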
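Material: hepatitis C virus NS3 helicase domain fragment enzyme; measured by: Cy5 fluorescence, 0 and 60 min reads; control set: DMSO and thioflavine S; incubation: 60 min unwinding reaction at 25 °C after ATP addition; read-out basis: % inhibition from 60/0 min fluorescence ratio, DMSO 0%, thioflavine S 100%; repeats: singlicate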
nonsel antag count = nonselective antagonist in TAAR1 antagonist counter-screen; shares compounds with TAAR1 antag; counterscreen cell line, calcium fluorescence, antagonist mode; inhibition, % at 3 µM; 77% of 2,400 active; AID 651780; in the data active means inhibition above about 22%;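 further: CHO-Ga16 host cells stimulated with ATP at an EC80 level; 0% = agonist EC80 plus vehicle and 100% = vehicle without agonist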
TAAR1 ant conf = human TAAR1 antagonism, confirmed | TAAR1-expressing cells, fluorescence antagonist read-out | shares compounds with TAAR1 antag | inhibition, % at 3 µM | AID 651785 | 40% of 2,400 active; in the data active means inhibition above about 49%;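 further: CHO-Ga16 host cells challenged with agonist PEA near its EC80; 0% = agonist at EC80 plus vehicle and 100% = vehicle with no agonist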
Ga16 nonsel ag = nonselective Ga16 agonism, counter-screen; activation, % at 3 µM; Ga16-expressing cells, calcium fluorescence, agonist counterscreen; 18% of 2,400 active; shares compounds with TAAR1 antag; in the data active means activation above about 12%;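 further: 0% = vehicle wells and 100% = saturating stimulus response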
TAAR1 ag counter = activates human TAAR1 in antagonist counter-screen; activation, % at 3 µM; hTAAR1 cell line, fluorescence activation, agonist mode; shares compounds with TAAR1 antag; 2% of 2,400 active; in the data active means activation above about 37%;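 further: CHO cells stably expressing TAAR1 with calcium dye readout; 0% = DMSO vehicle and 100% = full agonist response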
* = called active by the depositor; · = no result shown.

SMILES | rCAG RNA binder | HCV core dimer | TAAR1 antag | TAAR1 agonist | HCV NS3 hel inh | nonsel antag count | TAAR1 ant conf | Ga16 nonsel ag | TAAR1 ag counter
COc1ccccc1CCn1cnc(-c2cccc(Cl)c2)c1CC(C)C | -1 | · | 51* | 14 | · | 33* | 52* | 9 | 38*
O=C(COC(=O)c1ccc(O)cc1O)Nc1cc(-c2ccccc2)nn1-c1ccccc1 | 26 | 7 | 72* | 12 | · | 35* | 38 | 9 | 11
C#CCNC(=O)c1ccc(OCc2ccccc2)cc1Cl | 1 | -1 | -29 | 3 | -4 | · | · | · | ·
FC(F)Oc1ccc(-c2csc(=Nc3cccnc3)n2CC2CCCO2)cc1 (configuration not stated) | -5 | 11 | 57* | 13 | -8 | 37* | 44 | 8 | 6
CCOC(=O)N1CCN(Cc2nc3ccc([N+](=O)[O-])cc3c(=O)n2-c2ccccc2F)CC1 | 3 | 5 | 71* | 19 | -8 | 11 | 15 | 4 | 9
CCOC(=O)c1cc(-c2nnc(SCC(=O)Nc3ccc(F)cc3)o2)c(C)nc1C | 0 | 2 | 54* | 9 | -11 | 18 | 31 | 5 | 3
CCN(CC)S(=O)(=O)c1cc(NC(=O)c2ccccc2OCc2c(C)noc2C)ccc1C | 3 | · | 64* | 3 | · | 24* | 44 | 3 | -2
O=C1CCCC(c2ccccc2)N1 (configuration not stated) | 0 | -8 | 4 | 7 | -5 | · | · | · | ·
COc1ccc(CCNC(=O)c2cc3c(C)nn(-c4ccccc4)c3s2)cc1OC | 7 | · | · | · | · | · | · | · | ·
COc1ccc(C(=O)Nc2ccc(-c3cn4ccsc4n3)cc2)cc1S(=O)(=O)N1CCOCC1 | 10 | 1 | 62* | 17 | -3 | 25* | 49* | 6 | 4
O=C(OCC(=O)N(Cc1ccccc1)Cc1ccccc1)c1cccc(O)c1 | 5 | · | 63* | 7 | · | 26* | 40 | 2 | 2
O=C(Nc1cccc(-c2csc(Nc3ccccc3)n2)c1)c1cc([N+](=O)[O-])cc(C(F)(F)F)c1 | 18 | 18 | 55* | 1 | 9 | 15 | 29 | 2 | 2
COC(=O)[C@]12C[C@H](CC(=O)NCc3ccccc3)C(=O)N(Cc3cccc4ccccc34)C1=C[C@H](C(C)C)O[C@@H]2C1CC1 | 7 | · | · | · | · | · | · | · | ·
Nc1ncnc2nc(N3CCN(C(=O)c4ccccc4)CC3)[nH]c12 | 2 | 0 | 102* | -6 | -1 | 6 | 4 | 4 | 4
CC(C)[C@H]1/C(=C/C2CC2)N2C(=O)C[C@@H](c3ccccc3)N=C2N1Cc1ccc2c(c1)OCO2 | 6 | · | · | · | · | · | · | · | ·
O=C(O)c1cc(NS(=O)(=O)c2ccc(N3CCOCC3)c([N+](=O)[O-])c2)cc(C(=O)O)c1 | 2 | 3 | -4 | 2 | -7 | · | · | · | ·
COc1ccc(NC(=O)C2(C)CCN2C(=O)c2ccccc2CCc2ccccc2)cc1OC (configuration not stated) | 3 | · | 65* | 5 | · | 18 | 43 | 6 | 16
Cc1cccc(N2CCN(C(=O)c3nn(C)c4c3CS(=O)(=O)c3ccccc3-4)CC2C)c1 (configuration not stated) | 2 | 5 | 53* | 15 | -18 | 31* | 44 | 10 | 9
CCOc1ccc2[nH]c3c(NCCc4ccc(OC)c(OC)c4)ncnc3c2c1 | 7 | -2 | 51* | 6 | -17 | 18 | 31 | 4 | 1
COc1ccc2c(c1)CCCN2C(=O)C1CCCN(S(=O)(=O)c2c(C(C)C)cc(C(C)C)cc2C(C)C)C1 (configuration not stated) | 6 | · | · | · | · | · | · | · | ·
CCN=C1SC(C(=O)Nc2ccccc2)CC(=O)N1CC (configuration not stated) | -5 | 3 | 65* | 21 | -2 | 31* | 54* | 9 | 10
FC(F)(F)Oc1ccc(Cn2ccc3ccc(-c4ccc5ccn(Cc6ccccc6)c5c4)cc32)cc1 | 13 | · | · | · | · | · | · | · | ·
COc1ccc(C(=O)OCCCN(C)C2CN(Cc3cn(Cc4ccccc4F)nn3)S(=O)(=O)C2)cc1OC (configuration not stated) | -1 | · | · | · | · | · | · | · | ·
Cc1ccc(CNC(=O)c2cc3c(=O)n4ccccc4nc3n(Cc3ccco3)c2=N)cc1 | 17 | 29 | -7 | 0 | · | · | · | · | ·
O=C(Nc1cccc(S(=O)(=O)C(F)F)c1)c1ccc(Cl)c(S(=O)(=O)N2CCOCC2)c1 | 3 | 4 | 74* | 35 | -2 | 50* | 65* | 19* | 23
SMILES | rCAG RNA binder | HCV core dimer | TAAR1 antag | TAAR1 agonist | HCV NS3 hel inh | nonsel antag count | TAAR1 ant conf | Ga16 nonsel ag | TAAR1 ag counter
CN[C@H]1C[C@H]2c3[nH]c4c(-c5cccc(C)c5)cccc4c3CCN2C(=O)[C@H]1[C@H](C)O | 3 | · | · | · | · | · | · | · | ·
CC(=O)Nc1cc(-c2cccc(F)c2)cn2c(-c3ccccc3)cnc12 | 7 | · | 61* | 11 | · | 35* | 43 | 4 | 8
O=C(CCc1ccccc1)N[C@H]1[C@H](OCc2ccccc2)CCC[C@@]12C(=O)N(Cc1ccccc1)c1ccc(-c3cnccn3)cc12 | 10 | · | · | · | · | · | · | · | ·
CC(C)(C)N(Cc1ccccc1)C(=O)COC(=O)c1ccccc1SCC(=O)N1CCCC1 | -5 | 8 | 61* | 6 | · | 21 | 43 | 9 | 11
CCCc1cc(=O)[nH]c(NCc2ccc(Cl)cc2)n1 | 5 | -6 | -5 | 20 | 8 | · | · | · | ·
CC(C)(C)OC(=O)NCc1cc(F)ccc1/C=C/S(=O)(=O)NC1CCCC1 | 0 | · | · | · | · | · | · | · | ·
CCOC(=O)c1ccc(NC(=O)C2CCCN(S(=O)(=O)c3ccc(F)cc3)C2)cc1 (configuration not stated) | 7 | 1 | 67* | 20 | -8 | 39* | 62* | 13* | 14
N=C1/C(=C/c2ccc(Br)o2)C(=O)N=C2SC(CC(=O)N3CCCC3)=NN12 | 22 | 10 | -9 | 1 | 13 | · | · | · | ·
CC(C)Oc1ccc(CNC(=O)CCC(=O)N2CCSc3ccccc32)cc1 | -1 | 6 | -9 | 2 | -8 | · | · | · | ·
Cc1ccc(C)c(OCCC(=O)OCC(=O)Nc2ccc(C)c(S(=O)(=O)N3CCCCC3)c2)c1 | 6 | 4 | 53* | 6 | · | 39* | 44 | 7 | 8
Cc1ccc(-c2cc(C(=O)NCc3cccs3)no2)cc1 | -3 | 3 | -1 | 4 | 6 | · | · | · | ·
COC(=O)C1=C(C)NC(=S)NC1c1cccc(OC)c1 (configuration not stated) | 2 | · | -13 | 0 | · | · | · | · | ·
O=C(O)c1ccc(-n2nc(-c3ccccc3O)nc2-c2ccccc2O)cc1 | 20 | · | · | · | · | · | · | · | ·
Cc1ccc(C(=O)Nc2cccc(C(=O)N/N=C/c3ccccc3F)c2)cc1 | 7 | -12 | 65* | 13 | 16 | 30* | 48 | 8 | 3
